Results published in ChEMBL document CHEMBL4196175, “First SAR Study for Overriding NRAS Mutant Driven Acute Myeloid Leukemia” (J Med Chem, 2018).
Activity calls are given as the source filed them. The calls are words filed in the database; no cut-off is given here.

How the values were obtained:
Activated CDC42 kinase 1 [1] = target: T1, Activated CDC42 kinase 1 (Homo sapiens, UniProt Q07912); assay: Inhibition of ACK1 in human OCI-AML3 cells harboring NRAS Q61L mutant assessed as reduction in P70S6K1 phosphorylation at Thr421/Ser424 at 1 uM after 2 hrs by Western blot analysis; format: cell-based
Method in brief: (§1)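 Ba/F3-NRAS-G12D or OCI-AML3 cells exposed 2 h to compounds (1 µM, or a dose series in OCI-AML3); phospho-p70S6K1, phospho-AKT S473, phospho-JNK and phospho-p38 assessed by western blot, actin as loading control.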
Target sequence in this assay (Q07912 whole entry, looked up): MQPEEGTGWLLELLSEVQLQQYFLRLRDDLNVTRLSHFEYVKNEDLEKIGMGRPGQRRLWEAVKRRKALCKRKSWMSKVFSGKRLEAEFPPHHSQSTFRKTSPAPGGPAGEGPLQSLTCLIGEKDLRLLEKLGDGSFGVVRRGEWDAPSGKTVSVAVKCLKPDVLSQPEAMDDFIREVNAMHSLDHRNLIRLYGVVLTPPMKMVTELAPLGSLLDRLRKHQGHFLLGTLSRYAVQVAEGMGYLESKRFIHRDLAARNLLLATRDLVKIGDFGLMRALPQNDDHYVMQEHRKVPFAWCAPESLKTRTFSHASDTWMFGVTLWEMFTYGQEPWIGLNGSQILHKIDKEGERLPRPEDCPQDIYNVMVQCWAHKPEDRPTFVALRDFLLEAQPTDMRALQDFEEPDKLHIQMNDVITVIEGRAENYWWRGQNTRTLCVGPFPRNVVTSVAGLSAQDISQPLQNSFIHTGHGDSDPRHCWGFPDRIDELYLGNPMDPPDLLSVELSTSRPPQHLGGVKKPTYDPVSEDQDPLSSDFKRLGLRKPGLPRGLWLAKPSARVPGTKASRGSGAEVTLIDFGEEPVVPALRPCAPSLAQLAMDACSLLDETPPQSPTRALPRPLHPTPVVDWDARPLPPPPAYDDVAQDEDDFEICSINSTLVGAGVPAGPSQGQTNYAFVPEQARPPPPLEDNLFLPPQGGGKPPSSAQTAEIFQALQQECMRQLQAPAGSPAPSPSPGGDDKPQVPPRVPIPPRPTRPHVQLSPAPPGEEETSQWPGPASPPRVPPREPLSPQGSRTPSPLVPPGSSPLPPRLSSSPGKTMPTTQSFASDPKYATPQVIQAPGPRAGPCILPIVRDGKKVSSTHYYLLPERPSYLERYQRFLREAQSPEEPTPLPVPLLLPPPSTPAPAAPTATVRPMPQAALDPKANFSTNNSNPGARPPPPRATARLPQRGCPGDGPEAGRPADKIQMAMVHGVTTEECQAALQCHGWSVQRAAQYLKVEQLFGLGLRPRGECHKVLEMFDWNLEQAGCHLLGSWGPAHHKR

[2] = Metabolic stability in mouse liver microsomes assessed as compound remaining at 1 uM after 30 mins; format: ADME, microsome; details: read-out: Stability
[3] = target: Activated CDC42 kinase 1 (Mus musculus) (UniProt O54967); assay: Inhibition of ACK1 in mouse BA/F3 cells harboring NRAS-G12D mutant assessed as reduction in P70S6K1 phosphorylation at Thr421/Ser424 at 1 uM after 2 hrs by Western blot analysis; format: cell-based; method in brief: as §1
Sequence of Activated CDC42 kinase 1 (Mus musculus) (O54967 whole entry): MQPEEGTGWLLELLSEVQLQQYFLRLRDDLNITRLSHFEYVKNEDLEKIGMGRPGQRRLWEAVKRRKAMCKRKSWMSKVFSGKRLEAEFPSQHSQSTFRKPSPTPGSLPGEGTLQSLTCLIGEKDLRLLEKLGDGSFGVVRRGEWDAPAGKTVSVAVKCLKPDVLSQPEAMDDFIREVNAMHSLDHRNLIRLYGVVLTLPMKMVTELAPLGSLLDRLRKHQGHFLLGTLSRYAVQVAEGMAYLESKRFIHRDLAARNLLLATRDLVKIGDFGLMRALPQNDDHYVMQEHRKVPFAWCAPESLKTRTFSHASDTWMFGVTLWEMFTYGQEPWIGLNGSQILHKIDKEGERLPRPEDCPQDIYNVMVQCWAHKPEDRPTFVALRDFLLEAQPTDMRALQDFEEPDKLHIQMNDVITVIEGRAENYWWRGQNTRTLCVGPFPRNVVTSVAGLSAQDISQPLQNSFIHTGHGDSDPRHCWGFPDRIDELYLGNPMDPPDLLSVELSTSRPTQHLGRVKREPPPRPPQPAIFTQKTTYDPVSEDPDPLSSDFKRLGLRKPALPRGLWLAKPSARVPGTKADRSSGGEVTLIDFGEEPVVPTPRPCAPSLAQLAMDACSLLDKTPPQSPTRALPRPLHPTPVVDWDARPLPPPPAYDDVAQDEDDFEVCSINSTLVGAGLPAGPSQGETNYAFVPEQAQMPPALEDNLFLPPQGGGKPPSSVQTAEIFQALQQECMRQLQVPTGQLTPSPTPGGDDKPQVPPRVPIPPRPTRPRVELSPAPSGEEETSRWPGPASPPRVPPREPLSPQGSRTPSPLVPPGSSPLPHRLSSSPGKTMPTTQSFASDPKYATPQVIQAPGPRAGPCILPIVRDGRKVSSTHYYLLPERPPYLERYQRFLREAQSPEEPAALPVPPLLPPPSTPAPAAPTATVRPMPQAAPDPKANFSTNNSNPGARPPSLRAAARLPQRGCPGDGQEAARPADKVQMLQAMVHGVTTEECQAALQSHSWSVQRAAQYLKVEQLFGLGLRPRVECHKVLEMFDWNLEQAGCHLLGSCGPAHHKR

[4] = target: T2, Mitogen-activated protein kinase kinase kinase kinase 2 (Mus musculus) (UniProt Q61161); assay: Inhibition of GCK in mouse BA/F3 cells harboring NRAS-G12D mutant assessed as reduction in p38 phosphorylation at Thr180/Tyr182 at 1 uM after 2 hrs by Western blot analysis; format: cell-based; method in brief: as §1
T2 sequence (whole entry): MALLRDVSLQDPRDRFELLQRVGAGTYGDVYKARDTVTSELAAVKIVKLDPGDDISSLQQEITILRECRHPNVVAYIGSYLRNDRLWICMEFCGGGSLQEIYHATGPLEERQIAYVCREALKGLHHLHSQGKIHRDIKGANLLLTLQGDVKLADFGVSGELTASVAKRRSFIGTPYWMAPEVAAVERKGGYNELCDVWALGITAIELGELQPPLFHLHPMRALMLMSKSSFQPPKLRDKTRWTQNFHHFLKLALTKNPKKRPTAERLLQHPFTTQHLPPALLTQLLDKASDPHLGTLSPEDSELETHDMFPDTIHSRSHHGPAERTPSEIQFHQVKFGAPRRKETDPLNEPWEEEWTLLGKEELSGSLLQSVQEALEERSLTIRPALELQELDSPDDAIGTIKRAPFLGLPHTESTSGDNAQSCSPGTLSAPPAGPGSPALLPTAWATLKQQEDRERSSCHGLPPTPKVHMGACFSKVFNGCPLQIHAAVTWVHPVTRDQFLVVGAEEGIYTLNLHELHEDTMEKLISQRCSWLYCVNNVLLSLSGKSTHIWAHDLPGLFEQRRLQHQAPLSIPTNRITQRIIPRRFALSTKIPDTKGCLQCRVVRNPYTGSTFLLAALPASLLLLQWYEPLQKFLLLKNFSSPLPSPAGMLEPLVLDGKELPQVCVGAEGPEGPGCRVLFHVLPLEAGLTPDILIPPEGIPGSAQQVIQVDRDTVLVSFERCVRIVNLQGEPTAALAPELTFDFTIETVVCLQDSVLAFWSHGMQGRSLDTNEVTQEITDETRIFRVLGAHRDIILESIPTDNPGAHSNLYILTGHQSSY

Activated CDC42 kinase 1 [5] = target: T1, Activated CDC42 kinase 1; assay: Inhibition of ACK1 (unknown origin) by radiometric biochemical kinase assay
Target sequence in this assay (Q07912 whole entry): as the sequence (Q07912 whole entry, looked up) above

[6] = target: T3, Mitogen-activated protein kinase kinase kinase kinase 2 (Homo sapiens) (UniProt Q12851); assay: Inhibition of GCK in human OCI-AML3 cells harboring NRAS Q61L mutant assessed as reduction in p38 phosphorylation at Thr180/Tyr182 at 1 uM after 2 hrs by Western blot analysis; format: cell-based; method in brief: as §1
T3 sequence (whole entry): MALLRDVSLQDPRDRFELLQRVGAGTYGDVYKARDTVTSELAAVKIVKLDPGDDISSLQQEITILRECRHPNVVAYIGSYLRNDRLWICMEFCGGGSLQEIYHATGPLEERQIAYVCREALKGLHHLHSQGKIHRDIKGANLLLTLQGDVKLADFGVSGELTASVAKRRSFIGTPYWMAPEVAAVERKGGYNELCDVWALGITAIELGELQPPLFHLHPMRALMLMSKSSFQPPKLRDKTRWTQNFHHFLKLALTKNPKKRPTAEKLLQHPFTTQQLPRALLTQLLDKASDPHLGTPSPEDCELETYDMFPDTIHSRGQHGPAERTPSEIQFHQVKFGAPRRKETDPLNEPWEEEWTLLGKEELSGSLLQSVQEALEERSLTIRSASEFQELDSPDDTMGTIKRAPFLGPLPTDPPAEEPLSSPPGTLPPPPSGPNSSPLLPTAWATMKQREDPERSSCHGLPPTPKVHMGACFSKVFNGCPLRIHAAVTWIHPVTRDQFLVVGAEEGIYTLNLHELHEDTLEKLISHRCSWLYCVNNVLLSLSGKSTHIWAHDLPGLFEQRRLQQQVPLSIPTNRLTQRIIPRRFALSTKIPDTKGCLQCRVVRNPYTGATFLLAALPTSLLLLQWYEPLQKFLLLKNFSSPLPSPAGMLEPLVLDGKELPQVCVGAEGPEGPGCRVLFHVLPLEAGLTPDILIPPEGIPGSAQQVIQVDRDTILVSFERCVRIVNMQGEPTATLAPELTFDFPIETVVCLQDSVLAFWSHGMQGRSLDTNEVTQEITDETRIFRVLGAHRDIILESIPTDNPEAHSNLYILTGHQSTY

[7] = Metabolic stability in dog liver microsomes assessed as compound remaining at 1 uM after 30 mins; format: ADME, Canis lupus familiaris, microsome; details: read-out: Stability
[8] = target: T3, Mitogen-activated protein kinase kinase kinase kinase 2 (Homo sapiens); assay: Inhibition of GCK in human OCI-AML3 cells harboring NRAS Q61L mutant assessed as reduction in JNK phosphorylation at T183/Y185 at 1 uM after 2 hrs by Western blot analysis; format: cell-based; method in brief: as §1
CYP1A2 = target: T4, CYP1A2 (Homo sapiens, UniProt P05177); assay: Inhibition of CYP1A2 (unknown origin) assessed as activity remaining at 10 uM relative to control; format: ADME; details: read-out: Activity
T4 sequence (P05177 whole entry): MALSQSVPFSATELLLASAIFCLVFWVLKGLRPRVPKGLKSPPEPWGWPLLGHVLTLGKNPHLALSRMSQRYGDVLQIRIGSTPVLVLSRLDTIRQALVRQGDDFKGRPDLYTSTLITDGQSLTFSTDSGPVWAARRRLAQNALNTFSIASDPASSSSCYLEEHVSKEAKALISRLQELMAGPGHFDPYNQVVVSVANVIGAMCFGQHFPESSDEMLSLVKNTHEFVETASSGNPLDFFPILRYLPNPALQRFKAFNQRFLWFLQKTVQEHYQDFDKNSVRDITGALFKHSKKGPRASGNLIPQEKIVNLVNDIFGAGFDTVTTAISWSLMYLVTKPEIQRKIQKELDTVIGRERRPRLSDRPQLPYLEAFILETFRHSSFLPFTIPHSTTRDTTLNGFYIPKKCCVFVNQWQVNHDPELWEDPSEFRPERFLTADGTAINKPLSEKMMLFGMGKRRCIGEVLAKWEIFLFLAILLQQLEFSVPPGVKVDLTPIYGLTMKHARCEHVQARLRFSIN

[9] = Growth inhibition of parental human U937 cells after 72 hrs by celltiter-glo assay; format: cell-based, U-937
[10] = target: T5, Mitogen-activated protein kinase kinase kinase kinase 2 (Homo sapiens, UniProt Q12851); assay: Inhibition of GCK (unknown origin) by radiometric biochemical kinase assay
T5 sequence (Q12851 whole entry): T3 sequence (whole entry)

Row | Structure (SMILES) | inhibition (Activated CDC42 kinase 1 [1]) | remaining at 0.5 h, 1 µM [2] | reduction in P70S6K1 phosphorylation (active/inactive) [3] | reduction in p38 phosphorylation (qualitative call) [4] | IC50 (Activated CDC42 kinase 1 [5]) | inhibition [6] | remaining at 0.5 h, 1 µM [7] | reduction in JNK phosphorylation (qualitative call) [8] | activity at 10 µM (CYP1A2) | GI50 at 72 h [9] | IC50 [10]
1 | Cc1cc(Nc2ncc3c(n2)N(C)C(=O)N(c2cc(NC(=O)c4cccc(C(F)(F)F)c4)ccc2C)C3)n(C)n1 | Active | 74.7% | Active | Active | 9 nM | Active | 69.9% | Active | 88.2% | 2460 nM | 5 nM
2 | Cc1ccc(NC(=O)c2cccc(C(F)(F)F)c2)cc1N1Cc2cnc(N)nc2N(C)C1=O | Active | 80% | Active | Active | 18 nM | Active | 67.9% | Active | 89.2% | 4970 nM | 28 nM
3 | Cc1ccc(Nc2ncc3c(n2)N(C)C(=O)N(c2cc(NC(=O)c4ccc(CN5CCC(N(C)C)C5)c(C(F)(F)F)c4)ccc2C)C3)cn1 (stereo not given) | Active | 58.7% | Active | Active | 6 nM | Active | 43.1% | Active | 67.5% | 1970 nM | 2 nM
4 | CC(=O)N1CCN(c2ccc(Nc3ncc4c(n3)N(C)C(=O)N(c3cc(NC(=O)c5cccc(C(F)(F)F)c5)ccc3C)C4)cn2)CC1 |  | 49.1% |  |  | 8 nM |  | 38% |  | 87.2% | 2480 nM | 1 nM
5 | CCN1CCN(C(=O)c2ccc(Nc3ncc4c(n3)N(C)C(=O)N(c3cc(NC(=O)c5cccc(C(F)(F)F)c5)ccc3C)C4)cn2)CC1 | Active | 24.2% | Active | Active | 13 nM | Active | 23.3% | Active | 81.8% | 6480 nM | 2 nM
